Source: ChEMBL document CHEMBL2202972, “Synthesis and biological evaluation of 2-substituted-4-(3',4',5'-trimethoxyphenyl)-5-aryl thiazoles as anticancer agents” (Bioorg Med Chem, 2012)
The source made the active and inactive calls. The rule behind the calls is not given here.

Columns and labels:
[1] = species: Bos taurus; assay: Displacement of [3H]colchicine from tubulin in bovine brain at 5 uM DEAE-cellulose filter method
[2] = tested on: HeLa; assay: Induction of apoptosis in human HeLa cells assessed as mitochondrial polarization; type: functional, cell-based
[3] = tested on: A549; assay: Resistance ratio of IC50 for human taxol-resistant A549-T12 cells expressing tubulin mutant gene to IC50 for human A549 cells; type: functional
[4] = Growth inhibition of human resting PBL after 72 hrs by MTT assay; type: cell-based; conditions: resting peripheral blood lymphocytes (PBL)
[5] = tested on: HeLa; assay: Effect on Bax expression in human HeLa cells at 250 to 500 nM after 24 to 48 hrs by Western blot analysis; type: functional, cell-based
How it was run: (§1)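 HeLa cells treated for 24 or 48 h, washed twice with ice-cold PBS and lysed on ice 30 min; lysates spun at 15000 ×g, 4 °C. Protein (20 μg) resolved by SDS–PAGE on 7.5–15% gels and blotted to PVDF. Specific primary antibodies for 2 h at room temperature, then peroxidase secondary for 60 min, ECL detection. Membranes stripped and reprobed for β-actin as loading control.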

[6] = tested on: HT-29; assay: Antiproliferative activity against human HT-29 cells after 72 hrs by MTT assay; type: functional, cell-based; conditions: HT-29, 72 h
[7] = tested on: HeLa; assay: Effect on cyclin B expression in human HeLa cells at 250 to 500 nM after 24 hrs by Western blot analysis; type: functional, cell-based; how it was run: as §1
[8] = tested on: HeLa; assay: Induction of apoptosis in human HeLa cells assessed as effect on caspase-9 activation at 250 to 500 nM after 24 to 48 hrs by Western blot analysis; type: functional, cell-based; how it was run: as §1
[9] = tested on: LoVo; assay: Resistance ratio of IC50 for human doxorubicin-resistant LoVo/DX cells overexpressing P-glycoprotein to IC50 for human LoVo cells; type: functional
[10] = tested on: HeLa; assay: Downregulation of Mcl-1 expression in human HeLa cells at 250 to 500 nM after 24 hrs by Western blot analysis; type: functional, cell-based; how it was run: as §1
[11] = tested on: HeLa; assay: Induction of survivin phosphorylation at Thr34 in human HeLa cells at 250 to 500 nM after 24 to 48 hrs by Western blot analysis
[12] = tested on: HeLa; assay: Induction of apoptosis in human HeLa cells assessed as ROS production; type: functional, cell-based
[13] = tested on: HeLa; assay: Cell cycle arrest in human HeLa cells assessed as accumulation of cells at G2/M phase at 125 nM after 24 hrs by propidium iodide staining based flow cytometric analysis; type: functional
How it was run: (§2)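 HeLa or Jurkat cells (5 × 10⁵, exponential growth) treated 24 h with 31–500 nM compound. Cells fixed in ice-cold 70% ethanol, treated with lysis buffer containing RNase A and 0.1% Triton X-100, then stained with propidium iodide. DNA content measured by flow cytometry to give phase distribution. Mean ± SEM of three independent experiments.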

[14] = tested on: HeLa; assay: Induction of apoptosis in human HeLa cells assessed as disappearance of uncleaved caspase-2 protein at 250 to 500 nM after 24 to 48 hrs by Western blot analysis; type: functional, cell-based; how it was run: as §1
[15] = tested on: HeLa; assay: Induction of apoptosis in human HeLa cells assessed as appearance of cleaved caspase-8 protein at 250 to 500 nM after 24 to 48 hrs by Western blot analysis; type: functional, cell-based; how it was run: as §1
[16] = tested on: Jurkat; assay: Antiproliferative activity against human Jurkat cells after 72 hrs by MTT assay; type: functional, cell-based
How it was run: (§3)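 Cells seeded at 8 × 10³ per well and incubated 18 h at 37 °C, 5% CO₂, then exposed to a range of compound concentrations for 72 h at 37 °C. Jurkat and HL-60 were grown in RPMI-1640, the others in DMEM, with penicillin, streptomycin and 10% FBS. DMSO stocks (10 mM); DMSO ≤0.25% final. Viability by MTT. […] Mean ± SE of ≥3 independent experiments.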

[17] = target: T1, M-phase inducer phosphatase 3 (Homo sapiens) (UniProt P30307); assay: Induction of cdc25C phosphorylation in human HeLa cells at 250 to 500 nM after 24 to 48 hrs by Western blot analysis; type: cell-based; how it was run: as §1
T1 sequence (whole entry): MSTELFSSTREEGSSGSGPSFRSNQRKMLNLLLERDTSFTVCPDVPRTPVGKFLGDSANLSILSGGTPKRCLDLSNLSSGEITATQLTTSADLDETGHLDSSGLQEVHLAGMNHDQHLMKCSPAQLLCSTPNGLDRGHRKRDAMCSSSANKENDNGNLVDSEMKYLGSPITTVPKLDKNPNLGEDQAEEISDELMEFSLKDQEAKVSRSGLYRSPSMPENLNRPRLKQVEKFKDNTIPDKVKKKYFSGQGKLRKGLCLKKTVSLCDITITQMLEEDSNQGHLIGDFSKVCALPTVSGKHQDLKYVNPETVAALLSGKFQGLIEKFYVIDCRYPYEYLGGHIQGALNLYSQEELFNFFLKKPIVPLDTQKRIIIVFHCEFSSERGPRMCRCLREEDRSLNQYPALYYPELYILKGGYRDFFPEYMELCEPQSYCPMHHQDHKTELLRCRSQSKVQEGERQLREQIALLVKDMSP

[18] = Inhibition of bovine brain tubulin polymerization preincubated for 15 mins by turbidimetric analysis; design: species or system Bos taurus
How it was run: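 Bovine brain tubulin (10 μM) in glutamate buffer preincubated with varying compound concentrations for 15 min at 30 °C, then chilled to 0 °C. GTP 0.4 mM added and mixtures warmed to 30 °C in a spectrophotometer; assembly followed by turbidity at 350 nm.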

[19] = Antiproliferative activity against human doxorubicin-resistant LoVo/DX cells overexpressing P-glycoprotein after 72 hrs by MTT assay; type: functional, cell-based
How it was run: (§4)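 Resistant sublines cultured under selection: LoVo^Doxo (doxorubicin-resistant LoVo subclone) in complete Ham's F12 with doxorubicin 0.1 μg/mL; A549-T12 in complete DMEM with taxol 12 nM. Seeded at 8 × 10³ per well, 18 h preincubation, then 72 h compound exposure at 37 °C. MTT read-out.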

[20] = tested on: HeLa; assay: Induction of apoptosis in human HeLa cells assessed as increase in caspase-3-mediated PARP cleavage at 250 to 500 nM after 24 to 48 hrs by Western blot analysis; type: functional, cell-based; how it was run: as §1
[21] = tested on: HeLa; assay: Induction of apoptosis in human HeLa cells assessed as caspase-3 activation at 250 to 500 nM after 24 to 48 hrs by Western blot analysis; type: functional, cell-based; how it was run: as §1
[22] = tested on: HeLa; assay: Downregulation of Bcl-2 expression in human HeLa cells at 250 to 500 nM after 24 to 48 hrs by Western blot analysis; type: functional, cell-based; how it was run: as §1
[23] = tested on: LoVo; assay: Antiproliferative activity against human LoVo cells after 72 hrs by MTT assay; type: functional, cell-based; how it was run: as §3
[24] = tested on: HeLa; assay: Downregulation of Xiap expression in human HeLa cells at 250 to 500 nM after 24 hrs by Western blot analysis; type: functional, cell-based; how it was run: as §1
[25] = Antiproliferative activity against human vinblastine-resistant CEM/VBL100 cells overexpressing P-glycoprotein after 72 hrs by MTT assay; type: functional, cell-based; conditions: CEM/VBL100, 72 h
[26] = tested on: Jurkat; assay: Cell cycle arrest in human Jurkat cells assessed as accumulation of cells at G2/M phase at 125 nM after 24 hrs by propidium iodide staining based flow cytometric analysis; type: functional; how it was run: as §2
[27] = tested on: HeLa; assay: Induction of apoptosis in human HeLa cells at 500 nM after 24 to 48 hrs by Annexin V-FITC/propidium iodide staining based biparametric cytofluorimetric analysis; type: functional, cell-based
How it was run: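 HeLa cells treated at 250 or 500 nM for 24 or 48 h, then labelled with annexin-V-FITC (phosphatidylserine) plus propidium iodide. Red and green fluorescence measured by biparametric flow cytometry. Mean ± SEM of three independent experiments.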

[28] = Antiproliferative activity against human taxol-resistant A549-T12 cells expressing tubulin mutant gene after 72 hrs by MTT assay; type: functional, cell-based; conditions: A549, 72 h; how it was run: as §4
[29] = target: T1, M-phase inducer phosphatase 3 (Homo sapiens); assay: Induction of cdc25C phosphorylation in human HeLa cells assessed as cdc2 kinase dephosphorylation at Tyr15 in human HeLa cells at 250 to 500 nM after 24 to 48 hrs by Western blot analysis; type: cell-based; how it was run: as §1
[30] = tested on: CCRF-CEM; assay: Resistance ratio of IC50 for human vinblastine-resistant CEM/VBL100 cells overexpressing P-glycoprotein to IC50 for human CEM cells; type: functional
[31] = tested on: MCF7; assay: Antiproliferative activity against human MCF7 cells after 72 hrs by MTT assay; type: functional, cell-based; conditions: MCF7, 72 h
[32] = tested on: HL-60; assay: Antiproliferative activity against human HL60 cells after 72 hrs by MTT assay; type: functional, cell-based; conditions: HL-60, 72 h
[33] = tested on: HeLa; assay: Antiproliferative activity against human HeLa cells after 72 hrs by MTT assay; type: functional, cell-based
[34] = tested on: PBL; assay: Growth inhibition of PHA-stimulated human PBL after 72 hrs by MTT assay; type: functional
[35] = tested on: CCRF-CEM; assay: Antiproliferative activity against human CEM cells after 72 hrs by MTT assay; type: functional, cell-based

## COc1cc(-c2nc(C)sc2-c2ccc3ccccc3c2)cc(OC)c1OC
[1]
  inhibition: 66%
[2]
  Activity: Active
[3]
  Ratio IC50: 1
[4]
  GI50 at 72 h: 1270 nM
[5]
  Activity: inactive
[6]
  IC50: 702 nM
[7]
  Activity: inactive
[8]
  Activity: inactive
[9]
  Ratio IC50: 2.1
[10]
  Activity: Active
[11]
  Activity: Active
[12]
  Activity: Active
[13]
  Activity: Active
[14]
  Activity: Active
[15]
  Activity: Active
[16]
  IC50: 48.6 nM
[17]
  Activity: Active
[18]
  IC50: 1100 nM
[19]
  IC50: 150 nM
[20]
  Activity: Active
[21]
  Activity: Active
[22]
  Activity: Active
[23]
  IC50: 72 nM
[24]
  Activity: Active
[25]
  IC50: 88 nM
[26]
  Activity: Active
[27]
  Activity: Active
[28]
  IC50: 121 nM
[29]
  Activity: Active
[30]
  Ratio IC50: 1.4
[31]
  IC50: 33.4 nM
[32]
  IC50: 205 nM
[33]
  IC50: 82.1 nM
[34]
  GI50: 285 nM
[35]
  IC50: 61 nM
